Results pooled from the literature.
Protocols differ between the studies behind these lines.
Medium: plasma

CCc1nc2c(C)cc(N3CCN(CC(=O)N4CC(O)C4)CC3)cn2c1N(C)c1nc(-c2ccc(F)cc2)c(C#N)s1 — AUC(0-inf) (human; oral; 20 mg; single dose, fed, healthy volunteers): 500 ng·h/mL
CO[C@H]1CC[C@H](N2C(=O)CNc3ncc(-c4ccc(C(C)(C)O)nc4)nc32)CC1 — AUC(0-t) (human; oral; 15 mg; multiple doses, patients): 383 ng·h/mL
Cn1cc(-c2ccc(S(=O)(=O)[C@@H]3C[C@@H](C(=O)NC4(C#N)CC4)N(C(=O)C4(C(F)(F)F)CC4)C3)c(C(F)(F)F)c2)cn1 — AUC(0-inf) (human; oral; 10 mg; single dose, fasted, healthy volunteers): 995 ng·h/mL
Cn1c(=O)oc2ccc(-c3ccc(C[C@@H](C#N)NC(=O)[C@@H]4CNCCCO4)cc3)cc21 — AUC (male human; oral; 15 mg; single dose, healthy volunteers): 4.17 µM·h
CC(C)n1cc(C#N)c2cc(-n3cc(C(=O)O)cn3)ccc21 — AUC(0-t) (human; oral; 200 mg; single dose, fasted, healthy volunteers): 43900 ng·h/mL
COCCOc1cnc2ccn([C@H](C)c3nnc4c(F)cc(-c5cnn(C)c5)cn34)c(=O)c2c1 — AUC(0-t) (human; oral; 400 mg; multiple doses, once daily, patients): 49600 ng·h/mL
Cc1ccc(C(=O)N(CCCN)[C@@H](c2oc3cc(Cl)ccc3c(=O)c2Cc2ccccc2)C(C)C)cc1 — AUC (human; intravenous; 4 mg/m²; single dose, patients, infusion): 5160 ng·h/mL
COc1cc(C(=O)NC2CCN(C)CC2)c(F)cc1Nc1ncc(C(F)(F)F)c(Oc2cccc3c2C(=O)N(C)C3)n1 — AUC (human; oral; 300 mg; multiple doses, once daily, steady state, patients): 79.6 µM·h
CC(C)(O)c1ccccc1-c1ccc2[nH]c(/C=C/c3ccc(C(F)(F)F)cc3)nc2c1 — AUC(0-t) (male human; oral; 225 mg; single dose, fasted, healthy volunteers): 27900 ng·h/mL
CO[C@@H]1[C@H](OC(=O)N2CC(CCN3CCOCC3)C2)CC[C@]2(CO2)[C@H]1[C@@]1(C)O[C@@H]1CC=C(C)C — AUC(0-t) (human; subcutaneous; 4.8 mg; single dose, healthy volunteers): 21.6 ng·h/mL
COc1ccc([C@@H]2CN(C(=O)[C@@H](O)CO)C[C@@]2(C)[C@@H](C)O)cc1OC1CN(c2ccc(C)cn2)C1 — AUC(0-t) (human; oral; 40 mg; single dose, healthy volunteers): 7650 ng·h/mL
